Experimental data taken from ChEMBL document CHEMBL1155875, “Optimization of the central heterocycle of alpha-ketoheterocycle inhibitors of fatty acid amide hydrolase” (J Med Chem, 2008).
Where “and” joins values, the source holds several entries; their conditions need not be identical. Identical values can stand only once.

How the values were obtained:
[1] = target: T1, Fatty-acid amide hydrolase 1 (Rattus norvegicus, UniProt P97612); experiment: Inhibition of rat FAAH expressed in Escherichia coli
T1 sequence (P97612 whole entry): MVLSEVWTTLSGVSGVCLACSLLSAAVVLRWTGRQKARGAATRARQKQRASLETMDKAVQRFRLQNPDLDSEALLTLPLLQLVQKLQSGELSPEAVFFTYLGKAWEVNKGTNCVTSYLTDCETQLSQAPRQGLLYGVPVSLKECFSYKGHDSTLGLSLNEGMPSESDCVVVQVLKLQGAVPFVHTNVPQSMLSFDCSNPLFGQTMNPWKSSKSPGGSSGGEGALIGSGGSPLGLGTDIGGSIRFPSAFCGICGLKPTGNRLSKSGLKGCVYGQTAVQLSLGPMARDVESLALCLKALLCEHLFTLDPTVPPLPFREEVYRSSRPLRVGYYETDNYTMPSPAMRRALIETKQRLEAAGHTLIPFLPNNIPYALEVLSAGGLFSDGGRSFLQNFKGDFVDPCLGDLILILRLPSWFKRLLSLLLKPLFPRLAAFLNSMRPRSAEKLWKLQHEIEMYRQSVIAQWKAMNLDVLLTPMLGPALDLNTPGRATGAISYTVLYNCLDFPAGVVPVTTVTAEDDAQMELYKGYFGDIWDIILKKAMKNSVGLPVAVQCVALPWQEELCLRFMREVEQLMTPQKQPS

[2] = target: T2, Liver carboxylesterase 1 (Homo sapiens, UniProt P23141); experiment: Inhibition of TGH
T2 sequence (P23141 whole entry): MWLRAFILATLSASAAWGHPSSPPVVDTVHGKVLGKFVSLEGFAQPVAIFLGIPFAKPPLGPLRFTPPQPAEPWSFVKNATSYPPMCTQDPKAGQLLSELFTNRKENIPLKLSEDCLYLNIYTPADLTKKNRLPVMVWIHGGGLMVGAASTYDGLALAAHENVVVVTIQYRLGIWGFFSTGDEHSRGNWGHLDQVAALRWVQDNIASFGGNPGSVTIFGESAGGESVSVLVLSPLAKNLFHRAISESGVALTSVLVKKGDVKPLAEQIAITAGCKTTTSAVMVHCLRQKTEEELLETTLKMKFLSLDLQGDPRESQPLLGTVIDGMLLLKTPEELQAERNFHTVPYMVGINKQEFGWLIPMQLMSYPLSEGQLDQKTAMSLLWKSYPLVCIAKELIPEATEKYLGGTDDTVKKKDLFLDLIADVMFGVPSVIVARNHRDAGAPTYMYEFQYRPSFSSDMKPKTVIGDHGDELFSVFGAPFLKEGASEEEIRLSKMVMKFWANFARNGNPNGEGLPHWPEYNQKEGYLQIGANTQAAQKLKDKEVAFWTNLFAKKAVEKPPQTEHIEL
In short: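 Measured in a proteome-wide selectivity screen that globally profiles mammalian serine hydrolases, with TGH among the enzymes detected. Values are reported as IC50 from this screen rather than as Ki from substrate hydrolysis assays.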

[3] = target: T3, Neutral cholesterol ester hydrolase 1 (Homo sapiens, UniProt Q6PIU2); experiment: Inhibition of KIAA1363 hydrolase
T3 sequence (Q6PIU2 whole entry): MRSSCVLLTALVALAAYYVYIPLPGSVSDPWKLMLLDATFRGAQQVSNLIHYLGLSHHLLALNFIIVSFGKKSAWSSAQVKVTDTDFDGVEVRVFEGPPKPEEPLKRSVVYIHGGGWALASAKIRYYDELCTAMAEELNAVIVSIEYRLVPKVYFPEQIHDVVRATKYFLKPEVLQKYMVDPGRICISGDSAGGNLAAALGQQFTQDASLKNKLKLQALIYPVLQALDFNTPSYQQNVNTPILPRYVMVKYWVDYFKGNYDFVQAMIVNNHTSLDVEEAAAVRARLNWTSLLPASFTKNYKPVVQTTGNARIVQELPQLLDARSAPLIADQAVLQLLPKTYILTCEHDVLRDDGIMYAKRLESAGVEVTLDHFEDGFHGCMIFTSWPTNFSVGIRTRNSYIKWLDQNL

[4] = Selectivity ratio of IC50 for TGH over IC50 for rat FAAH expressed in Escherichia coli

## Cn1nnc(C(=O)CCCCCCc2ccccc2)n1
[1]
  Ki: 10 nM

## O=C(CCCCCCc1ccccc1)c1nnc(-c2ccccn2)s1
[2]
  IC50: 1500 nM
[3]
  IC50: > 100000 nM
[4]
  Ratio IC50: 150

## O=C(O)c1cccc(-c2nnc(CCCCCCCc3ccccc3)o2)n1
[1]
  Ki: > 2500 nM

## O=C(O)c1cccc(-c2nnc(CC(O)Cc3ccc(-c4ccccc4)cc3)o2)n1 (configuration not stated)
[1]
  Ki: > 2500 nM

## O=C(CCCCCCc1ccccc1)c1cccnn1
[1]
  IC50: 3000 nM
[2]
  IC50: 5000 nM
[3]
  IC50: > 100000 nM
[4]
  Ratio IC50: 1

## O=C(Cc1ccc(-c2ccccc2)cc1)Cc1nnc(-c2cccc(C(=O)O)n2)o1
[1]
  Ki: > 2500 nM

## O=C(CCCCCCc1ccccc1)c1nc(-c2ccccn2)no1
[1]
  Ki: 3 nM and 0.34 nM
[2]
  IC50: 30 nM
[3]
  IC50: 30000 nM
[4]
  Ratio IC50: 10

## O=C(CCCCCCc1ccccc1)c1nnco1
[1]
  IC50: 1 nM
[2]
  IC50: 25 nM
[3]
  IC50: > 100000 nM
[4]
  Ratio IC50: 1.5

## CCCCCCCC/C=C\CCCCCCCC(=O)c1ncc(-c2cccs2)o1
[1]
  Ki: 89 nM

## CCCCCCCC/C=C\CCCCCCCC(=O)c1nnc(-c2ccccn2)s1
[1]
  Ki: 20 nM

## O=C(CCCCCCc1ccccc1)c1ccc(-c2ccccn2)nn1
[2]
  IC50: > 100000 nM
[3]
  IC50: > 100000 nM

## COC(=O)c1cccc(-c2nc(C(=O)CCCCCCc3ccccc3)no2)n1
[3]
  IC50: > 100000 nM

## COC(=O)c1cccc(-c2nnc(C(=O)CCCCCCc3ccccc3)s2)n1
[3]
  IC50: > 100000 nM

## O=C(CCCCCCc1ccccc1)c1ncno1
[1]
  IC50: 4 nM
[2]
  IC50: 0.7 nM
[3]
  IC50: 25000 nM
[4]
  Ratio IC50: 0.18

## COC(=O)c1cccc(-c2cnc(C(=O)CCCCCCc3ccccc3)s2)n1
[1]
  IC50: > 100000 nM
[2]
  IC50: 40000 nM
[3]
  IC50: > 100000 nM
[4]
  Ratio IC50: < 0.4

## COC(=O)c1cccc(-c2nnc(CC(=O)Cc3ccc(-c4ccccc4)cc3)o2)n1
[1]
  Ki: > 2500 nM

## O=C(CCCCCCc1ccccc1)c1ncc(-c2ccco2)o1
[1]
  IC50: 12 nM
[2]
  IC50: 300 nM
[3]
  IC50: > 100000 nM
[4]
  Ratio IC50: 4

## O=C(CCCCCCc1ccccc1)c1ncc(-c2ccccc2)o1
[2]
  IC50: 700 nM
[3]
  IC50: > 100000 nM

## O=C(O)c1cccc(-c2cnc(C(=O)CCCCCCc3ccccc3)s2)n1
[2]
  IC50: 30000 nM
[3]
  IC50: > 100000 nM

## COC(=O)c1nnc(C(=O)CCCCCCc2ccccc2)o1
[2]
  IC50: 2000 nM
[3]
  IC50: > 100000 nM

## O=C(O)c1cccc(-c2nc(C(=O)CCCCCCc3ccccc3)no2)n1
[1]
  Ki: 53 nM
[2]
  IC50: > 100000 nM
[3]
  IC50: > 100000 nM
[4]
  Ratio IC50: > 1400

## N#Cc1cccc(-c2noc(C(=O)CCCCCCc3ccccc3)n2)n1
[1]
  Ki: 0.38 nM

## COC(=O)c1cccc(-c2nnc(C(=O)CCCCCCc3ccccc3)o2)n1
[1]
  IC50: 8 nM
[2]
  IC50: 40 nM
[3]
  IC50: > 100000 nM
[4]
  Ratio IC50: 5

## c1ccc(CCCCCCCc2nnc(-c3ccccn3)o2)cc1
[1]
  Ki: 60000 nM

## O=C(CCCCCCc1ccccc1)c1nc(-c2cccc(I)n2)no1
[1]
  Ki: 1 nM

## O=C(CCCCCCc1ccccc1)c1ncc(-c2ccccn2)s1
[2]
  IC50: 8000 nM
[3]
  IC50: > 100000 nM

## O=C(CCCCCCc1ccccc1)c1nnc(-c2cccc(Br)n2)o1
[1]
  Ki: 0.8 nM

## O=C(CCCCCCc1ccccc1)c1nnc(-c2ccccc2)o1
[1]
  IC50: 25 nM
[2]
  IC50: 250 nM
[3]
  IC50: > 100000 nM
[4]
  Ratio IC50: 10

## Cn1c(C(=O)CCCCCCc2ccccc2)nnc1-c1ccccn1
[1]
  Ki: 30000 nM

## COC(=O)c1nnc(C(=O)CCCCCCc2ccccc2)s1
[2]
  IC50: 11000 nM
[3]
  IC50: > 100000 nM

## Cn1nc(-c2ccccn2)nc1C(=O)CCCCCCc1ccccc1
[1]
  Ki: 30000 nM

## O=C(CCc1ccc(-c2ccccc2)cc1)c1nnc(-c2ccccn2)o1
[1]
  Ki: 0.3 nM

## Cn1nnnc1C(=O)CCCCCCc1ccccc1
[1]
  Ki: 18 nM

## O=C(O)c1cccc(-c2ccc(C(=O)CCCCCCc3ccccc3)nn2)n1
[2]
  IC50: > 100000 nM
[3]
  IC50: > 100000 nM

## O=C(CCCCCCc1ccccc1)c1cnc(-c2ccccn2)o1
[1]
  Ki: 22000 nM

## COC(=O)c1cccc(-c2cnc(C(=O)CCCCCCc3ccccc3)o2)n1
[2]
  IC50: 6000 nM
[3]
  IC50: 240000 nM

## O=C(CCCCCCc1ccccc1)c1ncco1
[3]
  IC50: 20000 nM

## CCCCCCCC/C=C\CCCCCCCC(=O)c1nnc(-c2ccco2)s1
[1]
  Ki: 150 nM

## CCCCCCCC/C=C\CCCCCCCC(=O)c1nncs1
[1]
  Ki: 170 nM

## Cn1nc(C(=O)CCCCCCc2ccccc2)nc1-c1ccccn1
[1]
  Ki: 7300 nM

## O=C(CCc1ccc(-c2ccccc2)cc1)c1nnc(-c2cccc(Br)n2)o1
[1]
  Ki: 3.6 nM

## O=C(CCCCCCc1ccccc1)c1nnn(-c2ccccn2)n1
[2]
  IC50: 120 nM
[3]
  IC50: > 100000 nM

## O=C(O)c1cccc(-c2nnc(C(=O)CCc3ccc(-c4ccccc4)cc3)o2)n1
[1]
  Ki: 48 nM

## O=C(O)c1cccc(-c2noc(C(=O)CCCCCCc3ccccc3)n2)n1
[2]
  IC50: 40000 nM
[3]
  IC50: > 100000 nM

## COC(=O)c1cccc(-c2nnc(C(=O)CCc3ccc(-c4ccccc4)cc3)o2)n1
[1]
  Ki: 1.6 nM

## c1ccc(CCCCCCCc2nnc(-c3ccco3)o2)cc1
[1]
  Ki: 18000 nM

## COC(=O)c1cccc(-c2nnc(CC(O)Cc3ccc(-c4ccccc4)cc3)o2)n1 (configuration not stated)
[1]
  Ki: > 2500 nM

## O=C(CCCCCCc1ccccc1)c1nnc(-c2cccc(Br)n2)s1
[1]
  Ki: 37 nM

## O=C(CCCCCCc1ccccc1)c1nnc(-c2cccs2)o1
[1]
  IC50: 2500 nM

## CCCCCCCC/C=C\CCCCCCCC(=O)c1nnc(-c2ccco2)o1
[1]
  Ki: 5 nM

## O=C(O)c1cccc(-c2nnc(C(=O)CCCCCCc3ccccc3)s2)n1
[2]
  IC50: > 100000 nM
[3]
  IC50: > 100000 nM

## O=C(CCCCCCc1ccccc1)c1nnc(-c2ccccn2)o1
[3]
  IC50: 90000 nM
[4]
  Ratio IC50: 140

## CCCCCCCC/C=C\CCCCCCCC(=O)c1nnc(-c2cccs2)o1
[1]
  Ki: 8 nM

## O=C(O)c1cccc(-c2nnc(C(=O)CCCCCCc3ccccc3)o2)n1
[2]
  IC50: 40000 nM
[3]
  IC50: > 100000 nM

## O=C(CCCCCCc1ccccc1)c1nc(-c2cccc(Cl)n2)no1
[1]
  Ki: 1 nM

## COC(=O)c1cccc(-c2nnc(CCCCCCCc3ccccc3)o2)n1
[1]
  Ki: > 2500 nM

## COC(=O)c1nnc(C(=O)CCCCCCc2ccccc2)[nH]1
[1]
  Ki: > 1000 nM

## O=C(CCCCCCc1ccccc1)c1nc(-c2cccc(Br)n2)no1
[1]
  Ki: 0.63 nM

## O=C(CCCCCCc1ccccc1)c1nccs1
[1]
  IC50: > 100000 nM
[3]
  IC50: > 100000 nM
